Data as given in ChEMBL document CHEMBL3784969, “Pharmacokinetics of flutamide in patients with renal insufficiency” (Br J Clin Pharmacol, 1999).

Key:
[1] = Drug excretion in urine of patient (4 patients) with renal insufficiency at 250 mg, po administered as single dose by gas chromatography; assay type: ADME, organism-based; settings: human, in vivo
Summary of the method: (§1)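 Males grouped by 24 h CLcr normalised to body surface area (>80, 50–80, 30–49, 5–29 ml min−1 1.73 m−2), fasted 10 h pre-dose and 4 h post-dose, given a single oral 250 mg flutamide dose. Plasma sampled 0–96 h; urine collected in blocks to 96 h. Flutamide and hydroxyflutamide measured by GC with electron-capture detection. Renal CL = Ae(0,96 h)/AUC(0,96 h); t1/2 = 0.693/λz.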

[2] = tested on: Homo sapiens; experiment: AUClast in patient (4 patients) with renal insufficiency at 250 mg, po assessed as hydroxy flutamide administered as single dose by gas chromatography; assay type: ADME, organism-based; design: dose 250 mg, time 0 - last, route oral; settings: in vivo
[3] = tested on: Homo sapiens; experiment: AUC (0 to infinity) in patient (4 patients) with renal insufficiency at 250 mg, po assessed as hydroxy flutamide administered as single dose by gas chromatography; assay type: ADME, organism-based; design: dose 250 mg, time infinity, route oral; settings: in vivo
[4] = tested on: Homo sapiens; experiment: Terminal half life in patient (4 patients) with renal insufficiency assessed as hydroxy flutamide at 250 mg, po administered as single dose by gas chromatography; assay type: ADME, organism-based; settings: in vivo; summary of the method: as §1
[5] = Drug excretion in urine of patient (4 patients) with renal insufficiency assessed as hydroxy flutamide at 250 mg, po administered as single dose by gas chromatography; assay type: ADME, organism-based; settings: human, in vivo; summary of the method: as §1
[6] = Tmax in patient (6 patients) with renal insufficiency at 250 mg, po administered as single dose 4 hrs prior to hemodialysis treatment measured at starting time of dialysis and post dialysis treatment by gas chromatography; assay type: ADME, organism-based; settings: human, in vivo
Summary of the method: (§2)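 Group V haemodialysis males (CLcr <5 ml min−1 1.73 m−2). Single oral 250 mg flutamide (two 125 mg capsules) right after HD; after 14-day washout, same dose 4 h before HD lasting 2–4 h. Venous samples to 48 h, arterial/venous during HD, dialysate in hourly blocks. GC with 63Ni electron-capture detection. CL(HD) = dialysate Ae(HD)/arterial AUC(HD); renal CL = Ae(0,48)/AUC(0,48 h).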

[7] = AUC (0 to 24 hrs) in patient (6 patients) with renal insufficiency at 250 mg, po administered as single dose 4 hrs prior to hemodialysis treatment measured at starting time of dialysis and post dialysis treatment by gas chromatography; assay type: ADME, organism-based; design: time < 24 hr, dose 250 mg, route oral; settings: human, in vivo
[8] = tested on: Homo sapiens; experiment: Tmax in patient (6 patients) with renal insufficiency assessed as hydroxy flutamide at 250 mg, po administered as single dose 4 hrs prior to hemodialysis treatment measured at starting time of dialysis and post dialysis treatment by gas chromatography; assay type: ADME, organism-based; settings: in vivo; summary of the method: as §2
[9] = tested on: Homo sapiens; experiment: Terminal half life in patient (6 patients) with renal insufficiency assessed as hydroxy flutamide at 250 mg, po administered as single dose 4 hrs prior to hemodialysis treatment measured at starting time of dialysis and post dialysis treatment by gas chromatography; assay type: ADME, organism-based; settings: in vivo; summary of the method: as §2
[10] = tested on: Homo sapiens; experiment: Clearance in patient (6 patients) with renal insufficiency assessed as hydroxy flutamide at 250 mg, po administered as single dose 4 hrs prior to hemodialysis treatment measured during dialysis treatment by gas chromatography; assay type: ADME, organism-based; settings: in vivo; summary of the method: as §2
[11] = Tmax in patient (6 patients) with renal insufficiency at 250 mg, po administered as single dose by gas chromatography; assay type: ADME, organism-based; settings: human, in vivo; summary of the method: as §1
[12] = AUC (0 to 24 hrs) in patient (6 patients) with renal insufficiency at 250 mg, po administered as single dose by gas chromatography; assay type: ADME, organism-based; design: dose 250 mg, time < 24 hr, route oral; settings: human, in vivo
[13] = AUC (0 to 96 hrs) in patient (6 patients) with renal insufficiency at 250 mg, po administered as single dose by gas chromatography; assay type: ADME, organism-based; design: dose 250 mg, time < 96 hr, route oral; settings: human, in vivo
[14] = Drug excretion in urine of patient (6 patients) with renal insufficiency at 250 mg, po administered as single dose by gas chromatography; assay type: ADME, organism-based; settings: human, in vivo; summary of the method: as §1
[15] = tested on: Homo sapiens; experiment: AUC (0 to infinity) in patient (6 patients) with renal insufficiency at 250 mg, po assessed as hydroxy flutamide administered as single dose by gas chromatography; assay type: ADME, organism-based; design: dose 250 mg, route oral, time infinity; settings: in vivo
[16] = Drug excretion in urine of patient (6 patients) with renal insufficiency assessed as hydroxy flutamide at 250 mg, po administered as single dose by gas chromatography; assay type: ADME, organism-based; settings: human, in vivo; summary of the method: as §1
[17] = Tmax in patient (7 patients) with renal insufficiency at 250 mg, po administered as single dose by gas chromatography; assay type: ADME, organism-based; settings: human, in vivo; summary of the method: as §1
[18] = AUC (0 to 24 hrs) in patient (7 patients) with renal insufficiency at 250 mg, po administered as single dose by gas chromatography; assay type: ADME, organism-based; design: dose 250 mg, time < 24 hr, route oral; settings: human, in vivo
[19] = AUC (0 to 96 hrs) in patient (7 patients) with renal insufficiency at 250 mg, po administered as single dose by gas chromatography; assay type: ADME, organism-based; design: dose 250 mg, time < 96 hr, route oral; settings: human, in vivo
[20] = Elimination rate constant in patient with renal insufficiency at 250 mg, po administered first dose followed by 14 days wash out period and administered second dose 4 hrs prior to hemodialysis measured during hemodialysis treatment by gas chromatography; assay type: ADME, organism-based; settings: human, in vivo; summary of the method: as §2
[21] = Half life in patient with renal insufficiency at 250 mg, po administered first dose followed by 14 days wash out period and administered second dose 4 hrs prior to hemodialysis day measured during hemodialysis treatment by gas chromatography; assay type: ADME, organism-based; settings: human, in vivo; summary of the method: as §2
[22] = tested on: Homo sapiens; experiment: Toxicity in patient with renal insufficiency assessed as headache at 250 mg, po administered as single dose; assay type: organism-based; settings: in vivo
Summary of the method: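 26 male subjects in groups by 24 h creatinine clearance (normalized to body surface area): >80, 50–80, 30–49, 5–29, <5 ml min−1 1.73 m−2 on haemodialysis. Given as two 125 mg capsules after a 10 h fast, continued 4 h post-dose. Prescription drugs withheld for the same period. Subjects confined 12 h pre-dose to 48 h post-dose, with adverse events compared across renal-function groups.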

[23] = Plasma protein binding in healthy geriatric volunteer by equilibrium dialysis method; assay type: ADME, cell-free; settings: human, read-out: PPB
[24] = AUClast in patient (7 patients) with renal insufficiency at 250 mg, po administered as single dose by gas chromatography; assay type: ADME, organism-based; design: dose 250 mg, time 0 - last, route oral; settings: human, in vivo
[25] = tested on: Homo sapiens; experiment: AUC (0 to infinity) in patient (7 patients) with renal insufficiency at 250 mg, po assessed as hydroxy flutamide administered as single dose by gas chromatography; assay type: ADME, organism-based; design: dose 250 mg, route oral, time infinity; settings: in vivo
[26] = tested on: Homo sapiens; experiment: Final time point in terminal phase in patient (7 patients) with renal insufficiency assessed as hydroxy flutamide at 250 mg, po administered as single dose by gas chromatography; assay type: ADME, organism-based; settings: in vivo; summary of the method: as §1
[27] = tested on: Homo sapiens; experiment: Terminal half life in patient (7 patients) with renal insufficiency assessed as hydroxy flutamide at 250 mg, po administered as single dose by gas chromatography; assay type: ADME, organism-based; settings: in vivo; summary of the method: as §1
[28] = Drug excretion in urine of patient (7 patients) with renal insufficiency assessed as hydroxy flutamide at 250 mg, po administered as single dose by gas chromatography; assay type: ADME, organism-based; settings: human, in vivo; summary of the method: as §1
[29] = tested on: Homo sapiens; experiment: Renal clearance in patient (7 patients) with renal insufficiency assessed as hydroxy flutamide at 250 mg, po administered as single dose by gas chromatography; assay type: ADME, organism-based, Kidney; settings: in vivo; summary of the method: as §1
[30] = Cmax in patient (3 patients) with renal insufficiency at 250 mg, po administered as single dose by gas chromatography; assay type: ADME, organism-based; design: dose 250 mg, route oral; settings: human, in vivo
[31] = tested on: Homo sapiens; experiment: Tmax in patient (3 patients) with renal insufficiency assessed as hydroxy flutamide at 250 mg, po administered as single dose by gas chromatography; assay type: ADME, organism-based; settings: in vivo; summary of the method: as §1
[32] = tested on: Homo sapiens; experiment: AUC (0 to 96 hrs) in patient (3 patients) with renal insufficiency at 250 mg, po assessed as hydroxy flutamide administered as single dose by gas chromatography; assay type: ADME, organism-based; design: dose 250 mg, time < 96 hr, route oral; settings: in vivo

CC(C)C(=O)Nc1ccc([N+](=O)[O-])c(C(F)(F)F)c1 [FLUTAMIDE]
Drug excretion [1]: 30 µg
AUClast [2]: 6435 ng·h/mL
AUC [3]: 6499 ng·h/mL
beta t1/2 [4]: 9 h
Drug excretion [5]: 92 µg
Tmax [6]: 1 h
AUC(0-t) at 24 h [7]: 217 ng·h/mL
Tmax [8]: 1 h
beta t1/2 [9]: 8 h
CL [10]: 21 mL/min
Tmax [11]: 1.4 h
AUC(0-t) at 24 h [12]: 96.4 ng·h/mL
AUC(0-t) at 96 h [13]: 96.4 ng·h/mL
Drug excretion [14]: 24.4 µg
AUC [15]: 5527 ng·h/mL
Drug excretion [16]: 118.3 µg
Tmax [17]: 1.7 h
AUC(0-t) at 24 h [18]: 59.8 ng·h/mL
AUC(0-t) at 96 h [19]: 59.8 ng·h/mL
k el [20]: 5.56e-05 s⁻¹
half-life [21]: 4.3 h
Activity [22]: 12%
fraction unbound [23]: < 0.06
AUC(0-t) [24]: 32.5 ng·h/mL
AUC [25]: 4993 ng·h/mL
Time [26]: 38.6 h
beta t1/2 [27]: 7.1 h
Drug excretion [28]: 88.3 µg
CL [29]: 0.3 mL/min
Cmax [30]: 41 ng/mL
Tmax [31]: 3 h
AUC [32]: 6907 ng·h/mL
